Data: ChEMBL document CHEMBL5058577, “EUbOPEN Chemogenomics Library 2 (Multiplex)” (2022)

System: Fibroblast
Test: Multiplex assay against human fibroblast
Type: toxicity, cell-based
How it was run: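 Tubulin, mitochondrial-mass and membrane-permeability phenotypes are per cents of healthy-nucleus cells. Cells were gated by CellPathfinder machine learning into Hoechst high-intensity objects or normal cells, normal cells into healthy, pyknosed or fragmented nuclei, and pyknosed cells into mitotic or apoptotic. Before that, live cells stained at seeding with Hoechst33342, BioTracker Green Microtubule Cytoskeleton Dye, MitoTracker Red and Annexin V Alexa Fluor 680 were imaged on a CQ1 microscope at 37°C and 5% CO2 after compound addition.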

[1] = 12 h, 1 µM, compound concentration 1 uM, replicate 1
[2] = 12 h, 1 µM, compound concentration 1 uM, replicate 2
[3] = 12 h, 10 µM, compound concentration 10 uM, replicate 1
[4] = 12 h, 10 µM, compound concentration 10 uM, replicate 2
[5] = 24 h, 1 µM, compound concentration 1 uM, replicate 1
[6] = 24 h, 1 µM, compound concentration 1 uM, replicate 2
[7] = 24 h, 10 µM, compound concentration 10 uM, replicate 1
[8] = 24 h, 10 µM, compound concentration 10 uM, replicate 2
[9] = 48 h, 1 µM, compound concentration 1 uM, replicate 1
[10] = 48 h, 1 µM, compound concentration 1 uM, replicate 2
[11] = 48 h, 10 µM, compound concentration 10 uM, replicate 1
[12] = 48 h, 10 µM, compound concentration 10 uM, replicate 2

COc1c(C)cc(NC(=O)c2nn(Cc3ccc(F)cc3)c3c2CN(C(=O)c2ccc[nH]2)C[C@]3(C)C(N)=O)cc1C
Population Apoptotic (%) [1]: 42% | Population Fragmented Nuclei (%) [1]: 21% | Population Healthy Nuclei (%) [1]: 58% | Population Hoechst High Intensity Objects (%) [1]: 2% | Population Membrane Permeable-Phenotype (%) [1]: 1% | Population Mitochondria Different-Phenotype (%) [1]: 18% | Population Mitotic Cells (%) [1]: 57% | Population Normal (%) [1]: 97% | Population Pyknosed Nuclei (%) [1]: 20% | Population Tubulin-Different-Phenotype (%) [1]: 64% | Total Cell Count [1]: 95 | Population Apoptotic (%) [2]: 46% | Population Fragmented Nuclei (%) [2]: 16% | Population Healthy Nuclei (%) [2]: 51% | Population Hoechst High Intensity Objects (%) [2]: 3% | Population Membrane Permeable-Phenotype (%) [2]: 6% | Population Mitochondria Different-Phenotype (%) [2]: 11% | Population Mitotic Cells (%) [2]: 53% | Population Normal (%) [2]: 96% | Population Pyknosed Nuclei (%) [2]: 31% | Population Tubulin-Different-Phenotype (%) [2]: 72% | Total Cell Count [2]: 86 | Population Apoptotic (%) [3]: 47% | Population Fragmented Nuclei (%) [3]: 12% | Population Healthy Nuclei (%) [3]: 58% | Population Hoechst High Intensity Objects (%) [3]: 1% | Population Membrane Permeable-Phenotype (%) [3]: 0% | Population Mitochondria Different-Phenotype (%) [3]: 25% | Population Mitotic Cells (%) [3]: 52% | Population Normal (%) [3]: 98% | Population Pyknosed Nuclei (%) [3]: 29% | Population Tubulin-Different-Phenotype (%) [3]: 90% | Total Cell Count [3]: 166 | Population Apoptotic (%) [4]: 52% | Population Fragmented Nuclei (%) [4]: 29% | Population Healthy Nuclei (%) [4]: 38% | Population Hoechst High Intensity Objects (%) [4]: 2% | Population Membrane Permeable-Phenotype (%) [4]: 6% | Population Mitochondria Different-Phenotype (%) [4]: 30% | Population Mitotic Cells (%) [4]: 47% | Population Normal (%) [4]: 97% | Population Pyknosed Nuclei (%) [4]: 32% | Total Cell Count [4]: 115 | Population Apoptotic (%) [5]: 66% | Population Fragmented Nuclei (%) [5]: 25% | Population Healthy Nuclei (%) [5]: 61% | Population Hoechst High Intensity Objects (%) [5]: 3% | Population Membrane Permeable-Phenotype (%) [5]: 1% | Population Mitochondria Different-Phenotype (%) [5]: 17% | Population Mitotic Cells (%) [5]: 33% | Population Normal (%) [5]: 96% | Population Pyknosed Nuclei (%) [5]: 12% | Population Tubulin-Different-Phenotype (%) [5]: 45% | Total Cell Count [5]: 96 | Population Apoptotic (%) [6]: 48% | Population Fragmented Nuclei (%) [6]: 31% | Population Healthy Nuclei (%) [6]: 38% | Population Hoechst High Intensity Objects (%) [6]: 6% | Population Membrane Permeable-Phenotype (%) [6]: 8% | Population Mitotic Cells (%) [6]: 51% | Population Normal (%) [6]: 93% | Population Pyknosed Nuclei (%) [6]: 30% | Population Tubulin-Different-Phenotype (%) [6]: 67% | Total Cell Count [6]: 95 | Population Apoptotic (%) [7]: 65% | Population Fragmented Nuclei (%) [7]: 14% | Population Healthy Nuclei (%) [7]: 64% | Population Hoechst High Intensity Objects (%) [7]: 3% | Population Membrane Permeable-Phenotype (%) [7]: 0% | Population Mitochondria Different-Phenotype (%) [7]: 47% | Population Mitotic Cells (%) [7]: 34% | Population Normal (%) [7]: 96% | Population Pyknosed Nuclei (%) [7]: 20% | Population Tubulin-Different-Phenotype (%) [7]: 90% | Total Cell Count [7]: 159 | Population Apoptotic (%) [8]: 43% | Population Fragmented Nuclei (%) [8]: 30% | Population Healthy Nuclei (%) [8]: 47% | Population Hoechst High Intensity Objects (%) [8]: 4% | Population Membrane Permeable-Phenotype (%) [8]: 8% | Population Mitochondria Different-Phenotype (%) [8]: 26% | Population Mitotic Cells (%) [8]: 56% | Population Normal (%) [8]: 95% | Population Pyknosed Nuclei (%) [8]: 21% | Population Tubulin-Different-Phenotype (%) [8]: 82% | Total Cell Count [8]: 110 | Population Apoptotic (%) [9]: 87% | Population Fragmented Nuclei (%) [9]: 29% | Population Healthy Nuclei (%) [9]: 61% | Population Hoechst High Intensity Objects (%) [9]: 7% | Population Membrane Permeable-Phenotype (%) [9]: 0% | Population Mitochondria Different-Phenotype (%) [9]: 10% | Population Mitotic Cells (%) [9]: 12% | Population Normal (%) [9]: 92% | Population Pyknosed Nuclei (%) [9]: 8% | Population Tubulin-Different-Phenotype (%) [9]: 45% | Total Cell Count [9]: 99 | Population Apoptotic (%) [10]: 70% | Population Fragmented Nuclei (%) [10]: 34% | Population Healthy Nuclei (%) [10]: 45% | Population Hoechst High Intensity Objects (%) [10]: 5% | Population Membrane Permeable-Phenotype (%) [10]: 10% | Population Mitotic Cells (%) [10]: 29% | Population Normal (%) [10]: 94% | Population Pyknosed Nuclei (%) [10]: 19% | Population Tubulin-Different-Phenotype (%) [10]: 69% | Total Cell Count [10]: 91 | Population Apoptotic (%) [11]: 60% | Population Fragmented Nuclei (%) [11]: 22% | Population Healthy Nuclei (%) [11]: 60% | Population Hoechst High Intensity Objects (%) [11]: 4% | Population Membrane Permeable-Phenotype (%) [11]: 0% | Population Mitochondria Different-Phenotype (%) [11]: 54% | Population Mitotic Cells (%) [11]: 39% | Population Normal (%) [11]: 95% | Population Pyknosed Nuclei (%) [11]: 17% | Population Tubulin-Different-Phenotype (%) [11]: 92% | Total Cell Count [11]: 166 | Population Apoptotic (%) [12]: 77% | Population Fragmented Nuclei (%) [12]: 41% | Population Healthy Nuclei (%) [12]: 51% | Population Hoechst High Intensity Objects (%) [12]: 2% | Population Membrane Permeable-Phenotype (%) [12]: 3% | Population Mitochondria Different-Phenotype (%) [12]: 16% | Population Mitotic Cells (%) [12]: 22% | Population Normal (%) [12]: 97% | Population Pyknosed Nuclei (%) [12]: 7% | Population Tubulin-Different-Phenotype (%) [12]: 75% | Total Cell Count [12]: 122

CSc1ccccc1N1CCN(CCCCCC(=O)NC2CCCc3ccccc32)CC1.Cl (configuration not stated)
Population Apoptotic (%) [1]: 37% | Population Fragmented Nuclei (%) [1]: 26% | Population Healthy Nuclei (%) [1]: 49% | Population Hoechst High Intensity Objects (%) [1]: 6% | Population Membrane Permeable-Phenotype (%) [1]: 1% | Population Mitochondria Different-Phenotype (%) [1]: 15% | Population Mitotic Cells (%) [1]: 62% | Population Normal (%) [1]: 93% | Population Pyknosed Nuclei (%) [1]: 24% | Population Tubulin-Different-Phenotype (%) [1]: 65% | Total Cell Count [1]: 126 | Population Apoptotic (%) [2]: 50% | Population Fragmented Nuclei (%) [2]: 32% | Population Healthy Nuclei (%) [2]: 41% | Population Hoechst High Intensity Objects (%) [2]: 2% | Population Membrane Permeable-Phenotype (%) [2]: 9% | Population Mitochondria Different-Phenotype (%) [2]: 7% | Population Mitotic Cells (%) [2]: 50% | Population Normal (%) [2]: 97% | Population Pyknosed Nuclei (%) [2]: 25% | Population Tubulin-Different-Phenotype (%) [2]: 74% | Total Cell Count [2]: 135 | Population Apoptotic (%) [3]: 58% | Population Fragmented Nuclei (%) [3]: 25% | Population Healthy Nuclei (%) [3]: 57% | Population Hoechst High Intensity Objects (%) [3]: 5% | Population Membrane Permeable-Phenotype (%) [3]: 0% | Population Mitochondria Different-Phenotype (%) [3]: 78% | Population Mitotic Cells (%) [3]: 41% | Population Normal (%) [3]: 94% | Population Pyknosed Nuclei (%) [3]: 17% | Population Tubulin-Different-Phenotype (%) [3]: 95% | Total Cell Count [3]: 220 | Population Apoptotic (%) [4]: 66% | Population Fragmented Nuclei (%) [4]: 34% | Population Healthy Nuclei (%) [4]: 50% | Population Mitochondria Different-Phenotype (%) [4]: 36% | Population Mitotic Cells (%) [4]: 33% | Population Pyknosed Nuclei (%) [4]: 14% | Population Tubulin-Different-Phenotype (%) [4]: 92% | Total Cell Count [4]: 242 | Population Apoptotic (%) [5]: 52% | Population Fragmented Nuclei (%) [5]: 29% | Population Healthy Nuclei (%) [5]: 52% | Population Hoechst High Intensity Objects (%) [5]: 6% | Population Membrane Permeable-Phenotype (%) [5]: 0% | Population Mitochondria Different-Phenotype (%) [5]: 21% | Population Mitotic Cells (%) [5]: 47% | Population Normal (%) [5]: 93% | Population Pyknosed Nuclei (%) [5]: 18% | Population Tubulin-Different-Phenotype (%) [5]: 40% | Total Cell Count [5]: 133 | Population Apoptotic (%) [6]: 37% | Population Fragmented Nuclei (%) [6]: 33% | Population Healthy Nuclei (%) [6]: 43% | Population Hoechst High Intensity Objects (%) [6]: 3% | Population Membrane Permeable-Phenotype (%) [6]: 3% | Population Mitochondria Different-Phenotype (%) [6]: 11% | Population Mitotic Cells (%) [6]: 62% | Population Normal (%) [6]: 96% | Population Pyknosed Nuclei (%) [6]: 23% | Population Tubulin-Different-Phenotype (%) [6]: 64% | Total Cell Count [6]: 130 | Population Apoptotic (%) [7]: 90% | Population Fragmented Nuclei (%) [7]: 22% | Population Healthy Nuclei (%) [7]: 66% | Population Hoechst High Intensity Objects (%) [7]: 7% | Population Membrane Permeable-Phenotype (%) [7]: 0% | Population Mitochondria Different-Phenotype (%) [7]: 81% | Population Mitotic Cells (%) [7]: 9% | Population Normal (%) [7]: 92% | Population Pyknosed Nuclei (%) [7]: 11% | Population Tubulin-Different-Phenotype (%) [7]: 98% | Total Cell Count [7]: 211 | Population Apoptotic (%) [8]: 66% | Population Fragmented Nuclei (%) [8]: 33% | Population Healthy Nuclei (%) [8]: 56% | Population Hoechst High Intensity Objects (%) [8]: 3% | Population Mitochondria Different-Phenotype (%) [8]: 51% | Population Mitotic Cells (%) [8]: 33% | Population Normal (%) [8]: 96% | Population Pyknosed Nuclei (%) [8]: 9% | Population Tubulin-Different-Phenotype (%) [8]: 90% | Total Cell Count [8]: 258 | Population Apoptotic (%) [9]: 61% | Population Fragmented Nuclei (%) [9]: 26% | Population Healthy Nuclei (%) [9]: 56% | Population Hoechst High Intensity Objects (%) [9]: 6% | Population Membrane Permeable-Phenotype (%) [9]: 2% | Population Mitochondria Different-Phenotype (%) [9]: 17% | Population Mitotic Cells (%) [9]: 38% | Population Normal (%) [9]: 93% | Population Pyknosed Nuclei (%) [9]: 17% | Population Tubulin-Different-Phenotype (%) [9]: 69% | Total Cell Count [9]: 132 | Population Apoptotic (%) [10]: 44% | Population Fragmented Nuclei (%) [10]: 33% | Population Healthy Nuclei (%) [10]: 45% | Population Hoechst High Intensity Objects (%) [10]: 1% | Population Membrane Permeable-Phenotype (%) [10]: 0% | Population Mitochondria Different-Phenotype (%) [10]: 12% | Population Mitotic Cells (%) [10]: 56% | Population Normal (%) [10]: 98% | Population Pyknosed Nuclei (%) [10]: 20% | Population Tubulin-Different-Phenotype (%) [10]: 64% | Total Cell Count [10]: 124 | Population Apoptotic (%) [11]: 91% | Population Fragmented Nuclei (%) [11]: 25% | Population Healthy Nuclei (%) [11]: 61% | Population Hoechst High Intensity Objects (%) [11]: 8% | Population Membrane Permeable-Phenotype (%) [11]: 0% | Population Mitochondria Different-Phenotype (%) [11]: 82% | Population Mitotic Cells (%) [11]: 8% | Population Normal (%) [11]: 91% | Population Pyknosed Nuclei (%) [11]: 12% | Population Tubulin-Different-Phenotype (%) [11]: 97% | Total Cell Count [11]: 195 | Population Apoptotic (%) [12]: 68% | Population Fragmented Nuclei (%) [12]: 38% | Population Healthy Nuclei (%) [12]: 53% | Population Hoechst High Intensity Objects (%) [12]: 4% | Population Membrane Permeable-Phenotype (%) [12]: 2% | Population Mitochondria Different-Phenotype (%) [12]: 33% | Population Mitotic Cells (%) [12]: 31% | Population Normal (%) [12]: 95% | Population Pyknosed Nuclei (%) [12]: 8% | Population Tubulin-Different-Phenotype (%) [12]: 83% | Total Cell Count [12]: 281
